What all share (assay type): functional, organism-based
The subject of assay [1] is Rattus norvegicus. The assay is described as follows: (§1) Tested for effect on ethanol derived blood Ach levels in rats at 1.0 mmol/kg. The method, boiled down: (§2)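 Fasted male Sprague-Dawley rats (185-225 g) received a single 1.0 mmol/kg ip dose at zero time, in saline or in 2% aqueous CMC if water-insoluble. Ethanol (2.0 g/kg, ip) was given at 2 or 15 h. Blood from open-chest cardiac puncture 1 h later went into 5 mM sodium azide. Headspace GC in duplicate against an AcH standard curve. Four rats per protocol; mean ± SE.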

Assay [2] deals with Rattus norvegicus. Described as §1. An outline of the steps: as §2
The source holds these as a separate data set.

Assay [3] deals with Rattus norvegicus. The assay is described as follows: Compound was tested for effect on ethanol derived blood Ach levels in rats at the administrations (pro drug administration of 1.0 mmol/kg) oral(po). An outline of the steps:
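A single 1.0 mmol/kg dose was given by stomach tube at zero time to fasted male Sprague-Dawley rats (185-225 g). Ethanol (2.0 g/kg, ip) was given 1 h before sacrifice: blood sampled at 4 h, or over 48 h with ethanol at 1, 4, 11, 23, 35 and 47 h, two rats per time. Cardiac blood went into sodium azide; AcH was measured by headspace GC in duplicate.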

Assay [4] relates to Rattus norvegicus. As to the kind of experiment: Compound was tested for effect on ethanol derived blood Ach levels in rats at administration (pro drug administration of 1.0 mmol/kg) ip. An outline of the steps: as §2

Regarding `CC(C)(C)C(=O)NC#N`, the Concentration in assay [1] came to 1200 µM; in assay [2] it was 200 µM.

Turning to `N#CNC(=O)CNC(=O)OCc1ccccc1`, the Concentration in assay [1] amounted to 900 µM; in assay [3] it was 125 µM; in assay [4], 850 µM; in assay [2] it was 35 µM.

In the case of `CC(C)C[C@H](NC(=O)c1ccccc1)C(=O)NC#N`, the Concentration came out at 1000 µM in assay [1] and 300 µM in assay [2].

As for `N#CNC(=O)OCc1ccccc1`, the Concentration in assay [1] was 1200 µM; in assay [2] it was 50 µM.

With `CC(C)C[C@H](NC(=O)[C@@H]1CCC(=O)N1)C(=O)NC#N`, the Concentration in assay [1] stood at 200 µM; in assay [2], 25 µM.

Turning to `CCCC(=O)NC#N`, the results for the Concentration in assay [1] and in assay [2] were 1750 µM and 250 µM, respectively.

Consider `N#CNC(=O)C12CC3CC(CC(C3)C1)C2`, for which the Concentration stood at 1250 µM in assay [1] and 75 µM in assay [2].

For the molecule `N#CNC(=O)[C@H](Cc1ccccc1)NC(=O)[C@@H]1CCC(=O)N1`, the Concentration in assay [1] stood at 1150 µM; in assay [2], 150 µM.

With `N#CN`, the results for the Concentration in assay [1] and in assay [2] were 1050 µM and 225 µM, respectively.

Turning to `N#CNC(=O)CNC(=O)c1ccccc1`, the Concentration in assay [1] is 400 µM; in assay [2], 200 µM.

`N#CNC(=O)Cc1ccccc1`: the Concentration in assay [1] came to 1250 µM; in assay [2], 1300 µM.

Regarding `CC(C)C[C@H](NC(=O)CNC(=O)OCc1ccccc1)C(=O)NC#N`, the figures for the Concentration in assay [1] and in assay [2] were 1050 µM and 35 µM, respectively.

As to `CCCCCCCCCCCCCCCCCC(=O)NC#N`, the figures for the Concentration in assay [1] and in assay [2] were 1300 µM and 600 µM, respectively.

As for `CCCCCCCCCCCCCCCC(=O)NC#N`, the Concentration stood at 1600 µM in assay [1], 1300 µM in assay [3], 1150 µM in assay [4] and 1100 µM in assay [2].

As to `N#CNC(=O)C1CCC(=O)N1C(=O)OCc1ccccc1` (stereo not given), the Concentration in assay [1] worked out at 175 µM; in assay [2], 35 µM.

For `N#CNC(=O)c1ccccc1`, the Concentration was found to be 300 µM in assay [1] and 100 µM in assay [2].

Regarding `CC(=O)NC#N`, the Concentration in assay [1] worked out at 250 µM; in assay [3] it was 350 µM; in assay [4], 400 µM; in assay [2], 50 µM.

For the origin of these results see ChEMBL document CHEMBL1123232, “Acyl, N-protected alpha-aminoacyl, and peptidyl derivatives as prodrug forms of the alcohol deterrent agent cyanamide” (J Med Chem, 1986).
